Assay results of several laboratories.
Lines come from different studies, so protocols differ.
EGFR L858R/T790M: Epidermal growth factor receptor (EGFR, Homo sapiens, UniProt P00533, L858R/T790M)
EGFR T790M: Epidermal growth factor receptor (EGFR, Homo sapiens, UniProt P00533, T790M)
EGFR G719C: Epidermal growth factor receptor (EGFR, Homo sapiens, UniProt P00533, G719C)
EGFR L858R: Epidermal growth factor receptor (EGFR, Homo sapiens, UniProt P00533, L858R)
EGFR del752-759: Epidermal growth factor receptor (EGFR, Homo sapiens, UniProt P00533, del752-759)
EGFR A750P/del747-749: Epidermal growth factor receptor (EGFR, Homo sapiens, UniProt P00533, A750P/del747-749)
EGFR del747-752/P753S: Epidermal growth factor receptor (EGFR, Homo sapiens, UniProt P00533, del747-752/P753S)
EGFR: Epidermal growth factor receptor (EGFR, Homo sapiens, UniProt P00533)
EGFR G719S: Epidermal growth factor receptor (EGFR, Homo sapiens, UniProt P00533, G719S)

CC1CCCN1c1nccc(-c2cnn3ncccc23)n1 (centres unmarked)
remaining binding (EGFR L858R/T790M; binding; 1 µM): 100%

O=C(c1ccc(Nc2ncc(Cl)c(-c3cc4ccccc4s3)n2)cc1)N1CCC(N2CCCC2)CC1
remaining binding (EGFR T790M; binding; competition with immobilised ligand; 1 µM): 58%

c1cnn2ncc(-c3ccnc(N4CCC45COC5)n3)c2c1
remaining binding (EGFR L858R/T790M; binding; 1 µM): 65%

CC(=O)C1=C(C)N(c2cccc(C(F)(F)F)c2)C(=O)N[C@@H]1c1ccc(C#N)nc1
remaining binding (EGFR G719C; cell-free assay; competition with immobilised ligand; 1 µM): 100%

COc1ncc2cc3ccccc3nc2c1C#N
remaining binding (EGFR L858R; cell-free assay; competition with immobilised ligand; 5 µM): 99%

O=C(NCC1CCOCC1)c1n[nH]cc1NC(=O)c1c(F)cccc1F
remaining binding (EGFR L858R; binding; competition with immobilised ligand; 1 µM): 89%

Nc1ncc2c(n1)-c1c([nH]c3ccc(C#CC4CC4)cc13)CCCC2
remaining binding (EGFR del752-759; binding; competition with immobilised ligand; 1 µM): 100%

CCOC(=O)c1cc2cc(-c3cc(C(=O)NCc4ccc(C(=O)O)cc4)nn3C)ccc2[nH]1
remaining binding (EGFR G719C; cell-free assay; competition with immobilised ligand; 0.1 µM): 100%

CN1CCN(c2ccc(Nc3nccc(-c4cccc([N+](=O)[O-])c4)n3)cc2C(F)(F)F)CC1
remaining binding (EGFR G719C; binding; 10 µM): 69%

CNC(=O)Nc1ccc2c(c1)[C@@]1(CC2)OC(=O)N(CC(=O)N(Cc2ccc(F)cc2)[C@@H](C)C(F)(F)F)C1=O
remaining binding (EGFR A750P/del747-749; cell-free assay; competition with immobilised ligand; 1 µM): 96%

CCN1CCN(Cc2ccc(C(=O)Nc3ccc(C)c(Oc4ccc5c(c4)CC(=O)N5)c3)cc2C(F)(F)F)CC1
remaining binding (EGFR A750P/del747-749; binding; competition with immobilised ligand; 1 µM): 100%

O=C(c1ccc(Nc2ncc(Cl)c(-c3ccc(Cl)s3)n2)cc1)N1CCC(N2CCCC2)CC1
remaining binding (Epidermal growth factor receptor (EGFR, Homo sapiens, UniProt P00533, L861Q); binding; competition with immobilised ligand; 1 µM): 100%

Cn1nc(C(F)(F)F)cc1-c1cnc(N2CCc3cc(S(=O)(=O)Nc4c(F)cc(Cl)cc4F)cc(N4CCCC4=O)c32)nc1
remaining binding (EGFR del747-752/P753S; cell-free assay; competition with immobilised ligand; 1 µM): 100%

O=C(NCCCN1CCOCC1)c1ccc(Nc2nccc(-c3cc4ccccc4s3)n2)cc1
remaining binding (EGFR G719C; binding; competition with immobilised ligand; 1 µM): 99%

CN1CCN(c2ccc(Nc3nccc(-c4ccccc4)n3)cc2C(F)(F)F)CC1
remaining binding (Epidermal growth factor receptor (EGFR, Homo sapiens, UniProt P00533, del746-750); binding; 10 µM): 56%

c1cncc(-c2cccc(Nc3nccc(NC4CCCCC4)n3)c2)c1
remaining binding (EGFR del752-759; binding; competition with immobilised ligand; 10 µM): 69%

C[C@@H]1CCN(c2nccc(-c3cnn4ncccc34)n2)C1
remaining binding (EGFR; binding; 1 µM): 100%

Cc1cnc(Nc2ccc(C(=O)N3CCC(N4CCCC4)CC3)cc2)nc1-c1cc2ccccc2s1
remaining binding (EGFR del747-752/P753S; binding; competition with immobilised ligand; 1 µM): 100%

CNC(=O)[C@@H]1CC[C@@H](n2c(-c3ccc4cnccc4c3)nc3ccc(C(=O)NCc4cccc(C(N)=O)c4)cc32)C1
remaining binding (EGFR G719C; binding; competition with immobilised ligand; 1 µM): 100%

O=C(N1CCS(=O)(=O)CC1)N1C[C@H](c2ccc(OC(F)(F)F)cc2)C[C@H](c2nc(C3CC3)no2)C1
remaining binding (EGFR L858R; cell-free assay; competition with immobilised ligand; 1 µM): 100%

COc1cnc(Nc2cccc(S(N)(=O)=O)c2)nc1N1CCN(c2ccccc2)C(=O)C1
remaining binding (EGFR G719S; binding; competition with immobilised ligand; 1 µM): 100%

N#Cc1ccc(Nc2ccc3[nH]c(=O)[nH]c3c2)c(Cl)c1
remaining binding (EGFR del752-759; cell-free assay; competition with immobilised ligand; 1 µM): 100%

N[C@@H]1CCN(c2nccc(-c3cnn4ncccc34)n2)C1
remaining binding (EGFR L858R/T790M; binding; 1 µM): 100%

O=C(c1ccc(Nc2nccc(-c3cc4ccccc4s3)n2)cc1)N1CCC(N2CCCC2)CC1
remaining binding (EGFR T790M; binding; competition with immobilised ligand; 1 µM): 67%

O=C(O)[C@H]1[C@H](Cn2nnc3ccccc3c2=O)CC[C@@H]1C(=O)c1ccc(OCCC2CCOCC2)cc1
remaining binding (Epidermal growth factor receptor (EGFR, Homo sapiens, UniProt P00533, del747-750/T751S); cell-free assay; competition with immobilised ligand; 1 µM): 65%

CN(C)c1nccc(-c2cnn3ncccc23)n1
remaining binding (EGFR; binding; 1 µM): 100%

O=C(Nc1c[nH]nc1C(=O)NC1CCNCC1)c1cc(F)cc(F)c1
remaining binding (EGFR A750P/del747-749; binding; competition with immobilised ligand; 1 µM): 80%

COc1cnc(Nc2cccc(S(N)(=O)=O)c2)nc1N1CCN(c2ccccc2)CC1
remaining binding (EGFR T790M; binding; competition with immobilised ligand; 1 µM): 72%

COc1ccnn2ncc(-c3ccnc(N(C)C)n3)c12
remaining binding (EGFR; binding; 1 µM): 79%

Cc1noc([C@H]2C[C@@H](c3ccc(C(F)(F)F)cc3)CN(C(=O)N3CCS(=O)(=O)C3)C2)n1
remaining binding (EGFR del747-752/P753S; cell-free assay; competition with immobilised ligand; 1 µM): 78%

O=C(NCCCN1CCOCC1)c1ccc(Nc2ncc(Cl)c(-c3ccc(Cl)s3)n2)cc1
remaining binding (EGFR G719S; binding; competition with immobilised ligand; 1 µM): 100%

CN(CCCC(F)(F)F)c1nccc(-c2cnn3ncccc23)n1
remaining binding (EGFR del752-759; binding; 1 µM): 85%
